Results as given in ChEMBL document CHEMBL3822362, “Effects of N-Substitutions on the Tetrahydroquinoline (THQ) Core of Mixed-Efficacy μ-Opioid Receptor (MOR)/δ-Opioid Receptor (DOR) Ligands” (J Med Chem, 2016).
The source made the active and inactive calls.

What was measured:
[1] = molecular target: T1, Delta-type opioid receptor (Rattus norvegicus, UniProt P33533); experiment: Displacement of [3H]diprenorphine from rat DOR transfected in rat C6 cell membranes after 1 hr by liquid scintillation counting
In short: (§1)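 Membranes (20 μg protein/tube) in 50 mM Tris-HCl pH 7.4 with 0.2 nM [3H]diprenorphine and varying peptidomimetic concentrations, 1 h at room temperature to equilibrium. GF/C filtration, five buffer washes, scintillation counting. Nonspecific binding with 10 μM naloxone.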

[2] = molecular target: T2, Kappa-type opioid receptor (Homo sapiens, UniProt P41145); experiment: Agonist activity at human KOR expressed in CHO cell membranes at 10 uM after 1 hr by [35S]GTPgammaS assay relative to U69,593; type: functional
In short: (§2)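 Membranes (10–20 μg protein) from cells grown to confluence in DMEM/10% FBS, incubated 1 h at 25 °C in 50 mM Tris-HCl, 100 mM NaCl, 5 mM MgCl2, pH 7.4 with 0.1 nM [35S]GTPγS, 30 μM GDP and varying peptidomimetic concentrations. Filtered on GF/C, counted by scintillation. % stimulation relative to 10 μM DAMGO (MOR), DPDPE (DOR) or U69,593 (KOR).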

[3] = molecular target: T2, Kappa-type opioid receptor; experiment: Agonist activity at human KOR expressed in CHO cell membranes after 1 hr by [35S]GTPgammaS assay; type: functional; in short: as §2
[4] = tested on: Mus musculus; experiment: Antinociceptive activity in C57BL/6 mouse assessed as increase in latency time to tail flick at 1 to 10 mg/kg, ip measured at 30 min interval by warm water tail withdrawal assay; type: functional, organism-based
In short: (§3)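 Adult male C57BL/6 mice, 20–30 g, 8–16 weeks. Saline ip, baseline read 30 min later. Then three increasing ip doses every 30 min, in water or 1:1:8 ethanol:Alkumuls:water, giving cumulative 1, 3.2 and 10 mg/kg. Tail tip (2–3 cm) put in 50 °C water 30 min after each injection; latency to withdraw or flick read, 20 s cutoff; n = 3.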

[5] = molecular target: T1, Delta-type opioid receptor; experiment: Agonist activity at rat DOR transfected in rat C6 cell membranes after 1 hr by [35S]GTPgammaS assay; type: functional; in short: as §2
[6] = molecular target: Mu-type opioid receptor (Rattus norvegicus) (UniProt P33535); experiment: Agonist activity at rat MOR transfected in rat C6 cell membranes at 10 uM after 1 hr by [35S]GTPgammaS assay relative to DAMGO; type: functional; in short: as §2
[7] = molecular target: T3, Mu-type opioid receptor (Rattus norvegicus, UniProt P33535); experiment: Displacement of [3H]diprenorphine from rat MOR transfected in rat C6 cell membranes after 1 hr by liquid scintillation counting; in short: as §1
[8] = molecular target: T3, Mu-type opioid receptor; experiment: Agonist activity at rat MOR transfected in rat C6 cell membranes after 1 hr by [35S]GTPgammaS assay; type: functional; in short: as §2
[9] = molecular target: T2, Kappa-type opioid receptor; experiment: Displacement of [3H]diprenorphine from human KOR expressed in CHO cell membranes after 1 hr by liquid scintillation counting; in short: as §1
[10] = molecular target: Delta-type opioid receptor (Rattus norvegicus) (UniProt P33533); experiment: Agonist activity at rat DOR transfected in rat C6 cell membranes at 10 uM after 1 hr by [35S]GTPgammaS assay relative to DPDPE; type: functional; in short: as §2
[11] = tested on: Mus musculus; experiment: Antinociceptive activity in C57BL/6 mouse assessed as time duration of action at 10 mg/kg, ip by warm water tail withdrawal assay; type: functional
In short: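 Male C57BL/6 mice given a single 10 mg/kg ip dose. Tail-withdrawal latency in 50 °C water (2–3 cm tail tip, 20 s cutoff) read at varying times after dosing to follow duration of antinociception; n = 3.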

[12] = tested on: Mus musculus; experiment: Antinociceptive activity in C57BL/6 mouse assessed as latency time to tail flick at 10 mg/kg, ip measured at 30 min interval by warm water tail withdrawal assay; type: functional; in short: as §3
[13] = tested on: Mus musculus; experiment: Antinociceptive activity in C57BL/6 mouse assessed as increase in latency time to tail flick at 1 to 3.2 mg/kg, ip measured at 30 min interval by warm water tail withdrawal assay; type: functional, organism-based; in short: as §3

T2 sequence (P41145 whole entry): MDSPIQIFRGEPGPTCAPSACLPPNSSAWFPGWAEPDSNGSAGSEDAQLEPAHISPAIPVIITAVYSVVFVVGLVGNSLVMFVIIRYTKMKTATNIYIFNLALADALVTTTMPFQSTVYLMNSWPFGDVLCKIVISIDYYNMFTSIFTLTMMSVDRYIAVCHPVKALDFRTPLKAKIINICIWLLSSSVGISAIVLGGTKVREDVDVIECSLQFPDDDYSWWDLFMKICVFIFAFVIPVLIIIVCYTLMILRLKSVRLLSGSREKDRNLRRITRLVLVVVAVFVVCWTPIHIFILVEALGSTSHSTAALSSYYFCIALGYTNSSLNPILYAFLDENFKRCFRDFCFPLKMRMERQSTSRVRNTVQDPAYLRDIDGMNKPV
Chain of Delta-type opioid receptor (Rattus norvegicus) (P33533 whole entry): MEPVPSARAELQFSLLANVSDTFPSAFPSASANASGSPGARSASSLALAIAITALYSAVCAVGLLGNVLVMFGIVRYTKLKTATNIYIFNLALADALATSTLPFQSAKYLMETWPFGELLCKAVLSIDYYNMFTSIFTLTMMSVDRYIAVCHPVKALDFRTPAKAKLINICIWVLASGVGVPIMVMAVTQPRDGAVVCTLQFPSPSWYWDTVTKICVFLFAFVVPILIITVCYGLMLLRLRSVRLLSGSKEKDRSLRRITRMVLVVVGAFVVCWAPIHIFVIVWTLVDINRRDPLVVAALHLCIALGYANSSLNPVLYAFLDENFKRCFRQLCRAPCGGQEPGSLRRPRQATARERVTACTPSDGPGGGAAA
T1 sequence (P33533 whole entry): as above
T3 sequence (P33535 whole entry): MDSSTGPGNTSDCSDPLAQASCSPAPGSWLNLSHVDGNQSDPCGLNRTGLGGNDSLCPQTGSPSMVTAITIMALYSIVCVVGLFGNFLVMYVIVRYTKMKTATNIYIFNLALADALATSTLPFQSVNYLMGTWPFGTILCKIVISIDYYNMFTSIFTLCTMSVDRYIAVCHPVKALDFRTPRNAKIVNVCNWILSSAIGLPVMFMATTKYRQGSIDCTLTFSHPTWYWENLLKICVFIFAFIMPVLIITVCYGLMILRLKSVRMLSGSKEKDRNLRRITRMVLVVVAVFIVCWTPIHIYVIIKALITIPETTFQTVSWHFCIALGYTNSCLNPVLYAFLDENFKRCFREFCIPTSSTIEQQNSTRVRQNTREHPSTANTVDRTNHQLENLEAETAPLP
Chain of Mu-type opioid receptor (Rattus norvegicus) (P33535 whole entry): as above

SMILES | Ki [1] | Emax [2] | EC50 ([3]; read-out: EC50) | Activity [4] | EC50 ([5]; c6) | Emax [6] | Ki [7] | EC50 [8] | Ki [9] | EC50 ([3]; cho) | Emax [10] | EC50 ([5]; read-out: EC50) | Time [11] | Time [12] | Activity [13]
CCC(=O)N1CC[C@@H](NC(=O)[C@@H](N)Cc2c(C)cc(O)cc2C)c2cc(Cc3ccc4ccccc4c3)ccc21 | 0.21 nM | 15% | > 1400 nM | inactive | Not Active | 75% | 0.28 nM | 13 nM | 58 nM |  |  |  |  |  | 
Cc1cc(O)cc(C)c1C[C@H](N)C(=O)N[C@@H]1CCN(CC(=O)O)c2ccc(Cc3ccccc3)cc21 | 67 nM | inactive |  |  | Not Active | 87% | 4.4 nM | 78 nM | 280 nM | Not Active | inactive |  |  |  | 
COC(=O)N1CC[C@@H](NC(=O)[C@@H](N)Cc2c(C)cc(O)cc2C)c2cc(Cc3ccc4ccccc4c3)ccc21 | 1 nM |  |  | inactive | Not Active | 110% | 0.32 nM | 0.39 nM | 190 nM | Not Active |  |  |  |  | 
CCC(=O)N1CC[C@@H](NC(=O)[C@@H](N)Cc2c(C)cc(O)cc2C)c2cc(Cc3ccccc3)ccc21 | 1.1 nM | 32% | 880 nM |  |  | 96% | 0.12 nM | 3.9 nM | 40 nM |  | 58% | 32 nM |  |  | 
COC(=O)N1CC[C@@H](NC(=O)[C@@H](N)Cc2c(C)cc(O)cc2C)c2cc(Cc3ccccc3)ccc21 | 0.51 nM | 28% | 250 nM |  |  | 95% | 0.19 nM | 0.78 nM | 29 nM |  | 40% | 14 nM | 1 h | 20 s | 
CC(=O)N1CC[C@@H](NC(=O)[C@@H](N)Cc2c(C)cc(O)cc2C)c2cc(Cc3ccccc3)ccc21 |  |  |  | inactive |  |  |  |  |  |  |  |  |  |  | 
Cc1cc(O)cc(C)c1C[C@H](N)C(=O)N[C@@H]1CCN(C(=O)c2ccccc2)c2ccc(Cc3ccccc3)cc21 | 0.24 nM | 16% | 430 nM | inactive | Not Active | 74% | 0.08 nM | 2.6 nM | 39 nM |  |  |  |  |  | 
COCC(=O)N1CC[C@@H](NC(=O)[C@@H](N)Cc2c(C)cc(O)cc2C)c2cc(Cc3ccccc3)ccc21 | 2.1 nM | 38% | > 1700 nM | inactive |  | 91% | 0.15 nM | 3 nM | 34 nM |  | 47% | 67 nM |  |  | 
CCOC(=O)CN1CC[C@@H](NC(=O)[C@@H](N)Cc2c(C)cc(O)cc2C)c2cc(Cc3ccccc3)ccc21 | 0.58 nM | 24% | > 1300 nM |  |  | 79% | 0.37 nM | 5.1 nM | 15 nM |  | 34% | 15 nM |  |  | 
Cc1cc(O)cc(C)c1C[C@H](N)C(=O)N[C@@H]1CCN(CC(N)=O)c2ccc(Cc3ccccc3)cc21 | 2 nM | 49% | 380 nM | inactive |  | 99% | 0.23 nM | 1.5 nM | 4.3 nM |  | 34% | 270 nM |  |  | 
CCCC(=O)N1CC[C@@H](NC(=O)[C@@H](N)Cc2c(C)cc(O)cc2C)c2cc(Cc3ccc4ccccc4c3)ccc21 | 0.8 nM | inactive |  | inactive | Not Active | 92% | 0.14 nM | 0.9 nM | 64 nM | Not Active | inactive |  |  |  | 
Cc1cc(O)cc(C)c1C[C@H](N)C(=O)N[C@@H]1CCN(C(=O)C(C)C)c2ccc(Cc3ccccc3)cc21 | 0.53 nM | 41% | > 1300 nM | inactive |  | 95% | 0.38 nM | 9.6 nM | 76 nM |  | 52% | 25 nM |  |  | 
Cc1cc(O)cc(C)c1C[C@H](N)C(=O)N[C@@H]1CCN(C(=O)C2CCC2)c2ccc(Cc3ccccc3)cc21 | 0.15 nM | inactive |  | inactive |  | 94% | 0.23 nM | 2.1 nM | 56 nM | Not Active | 58% | 5.1 nM |  |  | 
Cc1cc(O)cc(C)c1C[C@H](N)C(=O)N[C@@H]1CCNc2ccc(Cc3ccccc3)cc21 |  |  |  |  |  |  |  |  |  |  |  |  | 1 h |  | inactive
CCCC(=O)N1CC[C@@H](NC(=O)[C@@H](N)Cc2c(C)cc(O)cc2C)c2cc(Cc3ccccc3)ccc21 | 1 nM | 22% | > 1200 nM |  |  | 53% | 0.1 nM | 3.5 nM | 50 nM |  | 44% | 8.1 nM |  |  | 
Cc1cc(O)cc(C)c1C[C@H](N)C(=O)N[C@@H]1CCN(C(=O)C2CC2)c2ccc(Cc3ccccc3)cc21 | 0.35 nM | 32% | 1000 nM |  |  | 88% | 0.1 nM | 1.8 nM | 25 nM |  | 69% | 10 nM |  | 11 s | 
